Bioassay records: PubChem BioAssay, Sanford-Burnham Center for Chemical Genomics
Apaf1 inhib – inhibitors of human Apaf-1 apoptosome, primary screen, biochemical, DEVD-Rh110 fluorescence, uHTS | inhibition, % at 20 µM | hit rate 0.71% among 330,000 | Apoptotic protease-activating factor 1 (Homo sapiens), O14727 | reconstituted apoptosome caspase-3 activity; active means inhibition of at least 40% at 20 µM
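Assay system: Apoptosome proteins | Medium: pH 7.5 Hepes buffer with CHAPS, BSA, DTT | Also added: Cytochrome c and DEVD-Rh110 substrate | Times: 30 min plus 50 min, RT | Detection: Rhodamine 110 fluorescence at Ex 480/Em 540 nm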
SENP8 block-1 – human SENP8 protease inhibitors, primary screen, biochemical, fluorescence, Nedd8 protein substrate, uHTS. inhibition, % at 20 µM. hit rate 0.64% among 360,000. AID 602440, 2012. recombinant SENP8; in the data active means inhibition mostly above about 40%, no sharp cut-off; inactive means mostly below about 27%
SENP1 inh – human SENP1 catalytic domain inhibitors, primary screen, biochemical, FRET, uHTS. inhibition, % at 10 µM. recombinant SENP1 catalytic domain, CyPet-SUMO1-YPet FRET cleavage. AID 624204, 2012. hit rate 0.21% among 360,000;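 active means inhibition at least 30% at 10 µM, raw YFP signal under a set limit, fluorescence ratio 0.5 to 1.5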
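Material: hSENP1 catalytic domain, recombinant; medium: Tris pH 8 with BME, BSA, NP40 and catalase; compound: single concentration of 10 µM compound, 0.5% DMSO final; technique: FRET read of cyan and yellow fluorescence; timing: 50 min enzyme reaction, room temperature, light-protected; reagent: SFCypet-SUMO1-SFYpet substrate at 25 nM; control set: no-enzyme low, enzyme-DMSO high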
SENP7 block – SENP7 protease inhibitors, primary screen, biochemical, luminescence, uHTS. hit rate 1.5% among 330,000. inhibition, % at 5 µM. recombinant SENP7, Z-RLRGG-aminoluciferin luminescence, 40 min;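 active means inhibition above about 50% at the single test dose, limit read from the data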
SENP6 block – SENP6 protease inhibitors, primary screen, biochemical, luminescence, uHTS; AID 2599, 2010; inhibition, % at 10 µM; Sentrin-specific protease 6 (Homo sapiens), Q9GZR1; hit rate 1.8% among 330,000; Recombinant SENP6 catalytic domain, aminoluciferin luminescence;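 active means inhibition above about 50% at the single tested dose, limit read from the data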
SENP8 block-2 – SENP8 protease inhibitors, primary screen, biochemical, luminescence; Sentrin-specific protease 8 (Homo sapiens), Q96LD8; purified SENP8, Z-RLRGG-aminoluciferin cleavage; inhibition, % at 10 µM; hit rate 1.2% among 330,000; AID 2540, 2010; in the data active means inhibition above about 50%
SENP8 inh conf – human SENP8 protease inhibitors, confirmation, biochemical, Nedd8 protein substrate, single concentration | purified SENP8, Nedd8-AMC/pro-Nedd8 cleavage fluorescence, 30 min | shares compounds with SENP8 block-1 | AID 624319, 2012 | inhibition, % at 25 µM | hit rate 15% among 1,400; in the data active means inhibition mostly above about 39%, no sharp cut-off; inactive means mostly below about 34%
Each line names hits and unclear results; the compound was inactive in the other large screens (follow-up assays come after a bar, where shown). Sampled rows, rich in hits. Any-hit rate of the full collection: about 2.9%.

COC(=O)c1ccc(COc2c(F)c(F)cc(F)c2F)o1	none
O=C(OCc1ccccc1)c1ccc2c(c1)-c1ccccc1C2=O	none
Cc1ccc(Cl)cc1NC(=O)Cn1nc(-c2cccs2)ccc1=O	none
Cc1ccc(Cn2cc(/C=N/Nc3ccc([N+](=O)[O-])cn3)c3ccccc32)cc1	none
O=c1[nH]c(CN2CCCCC2)ccc1O	SENP8 block-1 68 (no result: Apaf1 inhib, SENP7 block, SENP6 block, SENP8 block-2) | SENP8 inh conf 38
CC(=O)NCC(=O)N[C@@H](CC(=O)OCc1ccccc1)C(=O)OCc1ccccc1	SENP8 block-1 44 | SENP8 inh conf inactive
Cc1ccc(S(=O)(=O)N[C@H](C(=O)N2CCC(C(=O)N[C@H](C(=O)O)c3ccccc3)CC2)C(C)C)cc1	SENP8 block-1 48 | SENP8 inh conf inactive
O=C(CCCn1c(=O)oc2ccccc21)N1CCc2ccccc2C1	SENP8 block-1 48 | SENP8 inh conf 78
Nc1sc(Cc2ccccc2)cc1C(=O)NC1CCCCC1	none (no result: Apaf1 inhib, SENP7 block, SENP6 block, SENP8 block-2)
Cc1ccc(C2(c3ccccc3)NC(=O)N(CC(=O)NC3CCCCC3)C2=O)cc1C (stereo unspecified)	none
Cc1ccc(C(=O)N/C(=C/c2ccc(-c3cccc([N+](=O)[O-])c3)o2)C(=O)NC(C)C)cc1	SENP8 block-1 47 | SENP8 inh conf inactive
C=Cn1ccnc1CC(O)c1ccc(OC)cc1 (stereo unspecified)	SENP8 block-1 44 | SENP8 inh conf inactive
Cc1ccc(C(=O)NCC(=O)OCC(=O)N(CC(C)C)c2c(N)n(Cc3ccccc3)c(=O)[nH]c2=O)cc1	SENP8 block-1 32 | SENP8 inh conf inactive
Cc1ccc(C=Nc2ccc(N(C)C)cc2)o1	Apaf1 inhib 51, SENP8 block-1 45 | SENP8 inh conf inactive
Oc1ccc(-c2c(-c3ccsc3)sc3ccccc23)cc1	none
COc1cc(OC)nc(C(NC(=O)C2CCN(Cc3c[nH]c4ccccc34)CC2)c2ccc(Cl)cc2)n1 (stereo unspecified)	none (no result: Apaf1 inhib, SENP7 block, SENP6 block, SENP8 block-2)
Cc1c(-c2ccnc3cc(C(=O)O)nn23)cnn1C	none
COc1ccc(CCn2nnnc2C(CC(C)C)N2CCN(c3ncccn3)CC2)cc1OC (stereo unspecified)	SENP8 block-1 43 | SENP8 inh conf inactive
Cc1ccc(C(=O)c2coc3cc([N+](=O)[O-])c(O)c([N+](=O)[O-])c23)cc1	SENP8 block-1 47 | SENP8 inh conf inactive
COc1ccc2c(c1O)C(=O)c1ccccc1C2=O	none (no result: SENP8 block-1, SENP1 inh)
CCCCCCc1cc2cc(C(=O)Nc3ccccc3OC)c(=O)oc2cc1O	none
Cc1c(C#N)c(O)n(C)c(=O)c1N=Nc1ccc(S(N)(=O)=O)cc1	SENP8 block-1 49 (no result: Apaf1 inhib, SENP7 block, SENP6 block, SENP8 block-2) | SENP8 inh conf inactive
Cc1cc(NC(=O)CSc2nnc(C3COc4ccccc4O3)n2N)no1 (stereo unspecified)	SENP8 block-1 43 | SENP8 inh conf inactive
c1ccc(CNCCC(Cc2ccccc2)c2ccco2)cc1 (stereo unspecified)	SENP8 block-1 48 | SENP8 inh conf inactive
COc1ccc(C(=O)N/C(=C\c2ccc(-c3cccc([N+](=O)[O-])c3)o2)C(=O)NCCCN2CCOCC2)cc1	SENP8 block-1 35 (no result: Apaf1 inhib, SENP7 block, SENP6 block, SENP8 block-2) | SENP8 inh conf inactive
c1nc(NCc2ccc3c(c2)OCO3)c2cc(-c3ccc4c(c3)OCCO4)ccc2n1	none
CCOC(=O)c1ccc(N/C=C/C(=O)c2ccc(OC)c(OC)c2)cc1	none
O=C(O)CCC(=O)Nc1ccc(N=Nc2ccccc2)cc1	none (no result: Apaf1 inhib, SENP7 block, SENP6 block, SENP8 block-2)
CCCc1ccc(C(O)c2ncc(-c3cccc(C)c3)[nH]2)cc1 (stereo unspecified)	none (no result: Apaf1 inhib, SENP7 block, SENP6 block, SENP8 block-2)
